Reference: ChEMBL document CHEMBL2396592, “Discovery of Dap-3 polymyxin analogues for the treatment of multidrug-resistant Gram-negative nosocomial infections” (J Med Chem, 2013)
Values after ≈ are worked out from the molar mass of the structure shown. Where a SMILES comes first, the peptide text is derived from it. Bridges are numbered along the chain shown (N, C = ends). [ ]: non-standard residue; d: D form. The star is where a group is joined. X7 = N#Cc1ccc(-c2cc(C(=O)*)ccc2Cl)cc1; X11 = COc1cc(C(=O)*)cc(-c2ccccc2)c1; X12 = O=C(c1ccc(Cl)c(-c2ccccc2)c1)*; X4 = O=C(c1ccnc(-c2ccc(Cl)cc2)c1)*; X5 = O=C(c1ccc(Cl)c(-c2ccccn2)c1)*; X9 = COc1ccc(-c2cc(C(=O)*)ccn2)cc1; 2Naphthoyl = O=C(c1ccc2ccccc2c1)*; X10 = O=C(c1ccnc(-c2ccccc2Cl)c1)*; X8 = N#Cc1cc(C(=O)*)ccc1-c1ccccc1; X2 = COc1ccc(C(=O)*)cc1-c1ccccc1; X1 = O=C(c1cnnc(-c2ccccc2)c1)*; X3 = O=C(c1cncc(-c2ccccc2)c1)*; X6 = CC[C@H](C)CCCCC(=O)*; Dab = NCC[C@H](N)C(=O)O; Dap = NC[C@H](N)C(=O)O

What was measured:
[1] = system: Pseudomonas aeruginosa; experiment: Antibacterial activity against polymyxin-sensitive Pseudomonas aeruginosa 1401 assessed as growth inhibition by broth microdilution method; assay type: functional
Method in brief: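 CLSI broth microdilution MIC against P. aeruginosa 1401 (PA01) and 1402 (UC12120), the two strains used in the mouse thigh model.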

[2] = system: Acinetobacter baumannii; experiment: Antibacterial activity against polymyxin-sensitive Acinetobacter baumannii clinical isolate 3167 assessed as growth inhibition by broth microdilution method; assay type: functional
[3] = Cytotoxicity against human RPTEC after 24 hrs by LDH assay; assay type: cell-based; conditions: RPTEC cells, read-out: TC50
Method in brief: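 Primary human renal proximal tubule epithelial cells in REGM (EGF, hydrocortisone, epinephrine, insulin, T3, transferrin, gentamycin/amphotericin-B, FBS). After 72 h of growth at 37 °C, 5% CO2, cells were exposed for 24 h to aqueous compound at 100, 67, 44, 30, 20 and 13 μM. LDH release into the supernatant was measured by kit and TC50 (μM) derived, with PMB and PMBN as controls.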

[4] = system: Pseudomonas aeruginosa; experiment: Antibacterial activity against polymyxin-resistant Pseudomonas aeruginosa clinical isolate 1646 assessed as growth inhibition by broth microdilution method; assay type: functional
Method in brief: (§1)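 Test strain PA-1646 is a P. aeruginosa isolate with a mutated PmrAB two-component system. The system is constitutively active, so the modified lipid A moiety is constantly expressed on the cell surface, giving a polymyxin-resistant phenotype.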

[5] = system: Klebsiella pneumoniae; experiment: Antibacterial activity against polymyxin-sensitive ESBL-positive Klebsiella pneumoniae clinical isolate 3700 assessed as growth inhibition by broth microdilution method; assay type: functional
[6] = system: Acinetobacter baumannii; experiment: Bactericidal activity against polymyxin-resistant Acinetobacter baumannii clinical isolate 1649; assay type: functional
[7] = system: Pseudomonas aeruginosa; experiment: Bactericidal activity against polymyxin-resistant Pseudomonas aeruginosa clinical isolate 1646; assay type: functional; method in brief: as §1
[8] = system: Acinetobacter baumannii; experiment: Antibacterial activity against polymyxin-resistant Acinetobacter baumannii clinical isolate 1649 assessed as growth inhibition by broth microdilution method; assay type: functional
[9] = system: Escherichia coli; experiment: Antibacterial activity against polymyxin-sensitive Escherichia coli isolate 1 assessed as growth inhibition by broth microdilution method; assay type: functional

Structure (SMILES) | MIC [1] [µg/mL] | MIC [2] [µg/mL] | CC50 at 24 h [3] [µM] | MIC [4] [µg/mL] | MIC [5] [µg/mL] | MBC [6] [µg/mL] | MBC [7] [µg/mL] | MIC [8] [µg/mL] | MIC [9] [µg/mL]
CC(C)C[C@@H]1NC(=O)[C@@H](Cc2ccccc2)NC(=O)[C@H](CCN)NC(=O)[C@@H](NC(=O)[C@H](CN)NC(=O)[C@@H](NC(=O)[C@H](CCN)NC(=O)c2ccc3ccccc3c2)[C@@H](C)O)CCNC(=O)[C@H]([C@@H](C)O)NC(=O)[C@H](CCN)NC(=O)[C@H](CCN)NC1=O (2Naphthoyl-[Dab]T[Dap][Dab][Dab][dF]L[Dab][Dab]T; lactam 4-C) | 0.5 | 0.25 | 51 | 4 | 0.125 | 2 (≈ 1.66 µM) | 16 (≈ 13.3 µM) | 2 | 0.125
CC(C)C[C@@H]1NC(=O)[C@@H](Cc2ccccc2)NC(=O)[C@H](CCN)NC(=O)[C@@H](NC(=O)[C@H](CN)NC(=O)[C@@H](NC(=O)[C@H](CCN)NC(=O)c2cnnc(-c3ccccc3)c2)[C@@H](C)O)CCNC(=O)[C@H]([C@@H](C)O)NC(=O)[C@H](CCN)NC(=O)[C@H](CCN)NC1=O (X1-[Dab]T[Dap][Dab][Dab][dF]L[Dab][Dab]T; lactam 4-C) | 0.25 | 0.25 | 84 | 2 | 0.125 | 4 (≈ 3.25 µM) | 8 (≈ 6.5 µM) | 2 | 0.125
COc1ccc(C(=O)N[C@@H](CCN)C(=O)N[C@H](C(=O)N[C@@H](CN)C(=O)N[C@H]2CCNC(=O)[C@H]([C@@H](C)O)NC(=O)[C@H](CCN)NC(=O)[C@H](CCN)NC(=O)[C@H](CC(C)C)NC(=O)[C@@H](Cc3ccccc3)NC(=O)[C@H](CCN)NC2=O)[C@@H](C)O)cc1-c1ccccc1 (X2-[Dab]T[Dap][Dab][Dab][dF]L[Dab][Dab]T; lactam 4-C) | 0.5 | 0.5 | 27 | 1 | 0.25 | 2 (≈ 1.59 µM) | 2 (≈ 1.59 µM) | 2 | 0.25
CC(C)C[C@@H]1NC(=O)[C@@H](Cc2ccccc2)NC(=O)[C@H](CCN)NC(=O)[C@@H](NC(=O)[C@H](CN)NC(=O)[C@@H](NC(=O)[C@H](CCN)NC(=O)c2cncc(-c3ccccc3)c2)[C@@H](C)O)CCNC(=O)[C@H]([C@@H](C)O)NC(=O)[C@H](CCN)NC(=O)[C@H](CCN)NC1=O (X3-[Dab]T[Dap][Dab][Dab][dF]L[Dab][Dab]T; lactam 4-C) | 0.5 | 0.25 | 56 | 2 | 0.25 | 4 (≈ 3.25 µM) | 4 (≈ 3.25 µM) | 4 | 0.125
CC(C)C[C@@H]1NC(=O)[C@@H](Cc2ccccc2)NC(=O)[C@H](CCN)NC(=O)[C@@H](NC(=O)[C@H](CN)NC(=O)[C@@H](NC(=O)[C@H](CCN)NC(=O)c2ccnc(-c3ccc(Cl)cc3)c2)[C@@H](C)O)CCNC(=O)[C@H]([C@@H](C)O)NC(=O)[C@H](CCN)NC(=O)[C@H](CCN)NC1=O (X4-[Dab]T[Dap][Dab][Dab][dF]L[Dab][Dab]T; lactam 4-C) | 0.5 | 0.25 | 30 | 1 | 0.25 | 1 (≈ 0.791 µM) | 1 (≈ 0.791 µM) | 1 | 0.25
CC(C)C[C@@H]1NC(=O)[C@@H](Cc2ccccc2)NC(=O)[C@H](CCN)NC(=O)[C@@H](NC(=O)[C@H](CN)NC(=O)[C@@H](NC(=O)[C@H](CCN)NC(=O)c2ccc(Cl)c(-c3ccccn3)c2)[C@@H](C)O)CCNC(=O)[C@H]([C@@H](C)O)NC(=O)[C@H](CCN)NC(=O)[C@H](CCN)NC1=O (X5-[Dab]T[Dap][Dab][Dab][dF]L[Dab][Dab]T; lactam 4-C) | 1 | 0.25 | 72 | 4 | 0.25 | 4 (≈ 3.16 µM) | 16 (≈ 12.6 µM) | 4 | 0.25
CC[C@H](C)CCCCC(=O)N[C@@H](CCN)C(=O)N[C@H](C(=O)N[C@@H](CCN)C(=O)N[C@H]1CCNC(=O)[C@H]([C@@H](C)O)NC(=O)[C@H](CCN)NC(=O)[C@H](CCN)NC(=O)[C@H](CC(C)C)NC(=O)[C@@H](Cc2ccccc2)NC(=O)[C@H](CCN)NC1=O)[C@@H](C)O (X6-[Dab]T[Dab][Dab][Dab][dF]L[Dab][Dab]T; lactam 4-C) | 0.5 | 0.25 | 27 | 4 | 0.5 | 4 (≈ 3.32 µM) | 16 (≈ 13.3 µM) | 4 | 0.125
CC[C@H](C)CCCCC(=O)N[C@@H](CCN)C(=O)N[C@H](C(=O)N[C@@H](CN)C(=O)N[C@H]1CCNC(=O)[C@H]([C@@H](C)O)NC(=O)[C@H](CCN)NC(=O)[C@H](CCN)NC(=O)[C@H](CC(C)C)NC(=O)[C@@H](Cc2ccccc2)NC(=O)[C@H](CCN)NC1=O)[C@@H](C)O (X6-[Dab]T[Dap][Dab][Dab][dF]L[Dab][Dab]T; lactam 4-C) | 0.5 | 0.125 | 72 | 1 | 0.125 | 4 (≈ 3.36 µM) | 2 (≈ 1.68 µM) | 4 | 0.125
CC(C)C[C@@H]1NC(=O)[C@@H](Cc2ccccc2)NC(=O)[C@H](CCN)NC(=O)[C@@H](NC(=O)[C@H](CN)NC(=O)[C@@H](NC(=O)[C@H](CCN)NC(=O)c2ccc(Cl)c(-c3ccc(C#N)cc3)c2)[C@@H](C)O)CCNC(=O)[C@H]([C@@H](C)O)NC(=O)[C@H](CCN)NC(=O)[C@H](CCN)NC1=O (X7-[Dab]T[Dap][Dab][Dab][dF]L[Dab][Dab]T; lactam 4-C) | 1 | 0.5 | 20 | 1 | 0.5 | 4 (≈ 3.1 µM) | 4 (≈ 3.1 µM) | 4 | 0.5
CC(C)C[C@@H]1NC(=O)[C@@H](Cc2ccccc2)NC(=O)[C@H](CCN)NC(=O)[C@@H](NC(=O)[C@H](CN)NC(=O)[C@@H](NC(=O)[C@H](CCN)NC(=O)c2ccc(-c3ccccc3)c(C#N)c2)[C@@H](C)O)CCNC(=O)[C@H]([C@@H](C)O)NC(=O)[C@H](CCN)NC(=O)[C@H](CCN)NC1=O (X8-[Dab]T[Dap][Dab][Dab][dF]L[Dab][Dab]T; lactam 4-C) | 1 | 0.25 | 32 | 2 | 0.5 | 1 (≈ 0.797 µM) | 4 (≈ 3.19 µM) | 1 | 0.5
COc1ccc(-c2cc(C(=O)N[C@@H](CCN)C(=O)N[C@H](C(=O)N[C@@H](CN)C(=O)N[C@H]3CCNC(=O)[C@H]([C@@H](C)O)NC(=O)[C@H](CCN)NC(=O)[C@H](CCN)NC(=O)[C@H](CC(C)C)NC(=O)[C@@H](Cc4ccccc4)NC(=O)[C@H](CCN)NC3=O)[C@@H](C)O)ccn2)cc1 (X9-[Dab]T[Dap][Dab][Dab][dF]L[Dab][Dab]T; lactam 4-C) | 0.5 | 0.25 | 78 | 2 | 0.25 | 2 (≈ 1.59 µM) | 8 (≈ 6.35 µM) | 2 | 0.25
CC(C)C[C@@H]1NC(=O)[C@@H](Cc2ccccc2)NC(=O)[C@H](CCN)NC(=O)[C@@H](NC(=O)[C@H](CN)NC(=O)[C@@H](NC(=O)[C@H](CCN)NC(=O)c2ccnc(-c3ccccc3Cl)c2)[C@@H](C)O)CCNC(=O)[C@H]([C@@H](C)O)NC(=O)[C@H](CCN)NC(=O)[C@H](CCN)NC1=O (X10-[Dab]T[Dap][Dab][Dab][dF]L[Dab][Dab]T; lactam 4-C) | 0.5 | 0.25 | 86 | 4 | 0.25 | 1 (≈ 0.791 µM) | 16 (≈ 12.6 µM) | 1 | 0.125
COc1cc(C(=O)N[C@@H](CCN)C(=O)N[C@H](C(=O)N[C@@H](CN)C(=O)N[C@H]2CCNC(=O)[C@H]([C@@H](C)O)NC(=O)[C@H](CCN)NC(=O)[C@H](CCN)NC(=O)[C@H](CC(C)C)NC(=O)[C@@H](Cc3ccccc3)NC(=O)[C@H](CCN)NC2=O)[C@@H](C)O)cc(-c2ccccc2)c1 (X11-[Dab]T[Dap][Dab][Dab][dF]L[Dab][Dab]T; lactam 4-C) | 0.5 | 0.25 | 26 | 2 | 0.25 | 8 (≈ 6.35 µM) | 4 (≈ 3.18 µM) | 4 | 0.25
CC(C)C[C@@H]1NC(=O)[C@@H](Cc2ccccc2)NC(=O)[C@H](CCN)NC(=O)[C@@H](NC(=O)[C@H](CN)NC(=O)[C@@H](NC(=O)[C@H](CCN)NC(=O)c2ccc(Cl)c(-c3ccccc3)c2)[C@@H](C)O)CCNC(=O)[C@H]([C@@H](C)O)NC(=O)[C@H](CCN)NC(=O)[C@H](CCN)NC1=O (X12-[Dab]T[Dap][Dab][Dab][dF]L[Dab][Dab]T; lactam 4-C) | 1 | 0.5 | 14 | 0.5 | 0.25 | 1 (≈ 0.791 µM) | 1 (≈ 0.791 µM) | 1 | 0.25
